The record followed here is the RNAGym collection of RNA variant scans (doi:10.1002/anie.201605470).

Sequences and labels used below:
B1: Osa-1-4 twister ribozyme (parent)
chain: CCGCCUAACACUGCCAAUGCCGGUCCCAAGCCCGGAUAAAAGUGGAGGGGGCGG

Variants of B1 are the subject of the data set. The data set can be described thus: self-cleavage, relative activity (ratio to wild type); higher = more cleavage; co-transcriptional. A digest of the protocol:
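The 48 positions downstream of the cleavage site in a DNA template for a 54-nucleotide Oryza sativa twister ribozyme carried 97 % wild-type base and 1 % of each other base. After in vitro transcription (2 h, 37 °C) with co-transcriptional self-cleavage, the RNA was reverse-transcribed with a template-switching oligonucleotide, PCR-amplified and deep-sequenced. Relative activity is the fraction cleaved, judged by reads with or without upstream sequence and normalised to wild type.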
As to CCGCCUAACACUGCCAUUGCCUGUCCCAAGCCCGGAUAAAAGUGGAGGGGGCGG [A17U G22U], the self-cleavage turned out to be 0.63.
Regarding CCGCCUAACACUGCCAUUGCCCGUCCCAAGCCCGGAUAAAAGUGGAGGGGGCGG [A17U G22C], the self-cleavage amounted to 0.11.
For CCGCCUAACACUGCCAUUGCCAGUCCCAAGCCCGGAUAAAAGUGGAGGGGGCGG [A17U G22A], the self-cleavage came to 1.04.
On to CCGCCUAACACUGCCAUUGCCGGUCCCAAGCCCGGAUAAAAUUGGAGGGGGCGG [A17U G42U], for which the self-cleavage was found to be 0.56.
Then CCGCCUAACACUGCCAUUGCCGGUCCCAAGCCCGGAUAAAAAUGGAGGGGGCGG [A17U G42A], with 0.17.
Turning to CCGCCUAACACUGCCAUUGCCGGUCCCAAGCCCGGAUAAAACUGGAGGGGGCGG [A17U G42C], the self-cleavage stood at 0.29.
The value for CCGCCUAACACUGCCAUUGCCGGUCCCAAGCCCGGAUAAAAGUGGAUGGGGCGG [A17U G47U] was 0.45; that for CCGCCUAACACUGCCAUUGCCGGUCCCAAGCCCGGAUAAAAGUGGACGGGGCGG [A17U G47C] was 0.16.
Then CCGCCUAACACUGCCAUUGCCGGUCCCAAGCCCGGAUAAAAGUGGAAGGGGCGG [A17U G47A], with 0.47; and CCGCCUAACACUGCCAUUGCCGGUCCCAAACCCGGAUAAAAGUGGAGGGGGCGG [A17U G30A], with 0.05; and CCGCCUAACACUGCCAUUGCCGGUCCCAAUCCCGGAUAAAAGUGGAGGGGGCGG [A17U G30U], with 0.04.
Turning to CCGCCUAACACUGCCAUUGCCGGUCCCAACCCCGGAUAAAAGUGGAGGGGGCGG [A17U G30C], the self-cleavage amounted to 0.06.
Take CCGCCUAACACUGCCAUUGCCGGUCCCAAGCCCGGAUAAAAGUGGAGGGGGCUG [A17U G53U]: the self-cleavage amounted to 0.41.
Then CCGCCUAACACUGCCAUUGCCGGUCCCAAGCCCGGAUAAAAGUGGAGGGGGCCG [A17U G53C], with 0.12; and CCGCCUAACACUGCCAUUGCCGGUCCCAAGCCCGGAUAAAAGUGGAGGGGGCAG [A17U G53A], with 0.95.
Regarding CCGCCUAACACUGCCAUUGCCGGUCCCAAGCCCGGAUAAAAGUGGAGGGCGCGG [A17U G50C], the self-cleavage came to 1.02.
On to CCGCCUAACACUGCCAUUGCCGGUCCCAAGCCCGGAUAAAAGUGGAGGGAGCGG [A17U G50A], for which the self-cleavage turned out to be 0.69.
Then CCGCCUAACACUGCCAUUGCCGGUCCCAAGCCCGGAUAAAAGUGGAGGGUGCGG [A17U G50U], with 1.02.
Then CCGCCUAACACUGCCAUUGCCGGUCCCAAGCCCGGAUAAAAGUCGAGGGGGCGG [A17U G44C], with 0.98; and CCGCCUAACACUGCCAUUGCCGGUCCCAAGCCCGGAUAAAAGUUGAGGGGGCGG [A17U G44U], with 0.94.
For the variant CCGCCUAACACUGCCAUUGCCGGUCCCAAGCCCGGAUAAAAGUAGAGGGGGCGG [A17U G44A], the self-cleavage amounted to 1.
The value for CCGCCUAACACUGCCAUUGCCGUUCCCAAGCCCGGAUAAAAGUGGAGGGGGCGG [A17U G23U] was 0.13.
As for CCGCCUAACACUGCCAUUGCCGCUCCCAAGCCCGGAUAAAAGUGGAGGGGGCGG [A17U G23C], the self-cleavage is 0.06.
Then CCGCCUAACACUGCCAUUGCCGAUCCCAAGCCCGGAUAAAAGUGGAGGGGGCGG [A17U G23A], with 0.56.
CCGCCUAACACUGCCAUUGCCGGUCCCAAGCCCGGAUAAAAGUGUAGGGGGCGG [A17U G45U]: the self-cleavage was determined as 0.18.
Then CCGCCUAACACUGCCAUUGCCGGUCCCAAGCCCGGAUAAAAGUGAAGGGGGCGG [A17U G45A], with 0.54.
As to CCGCCUAACACUGCCAUUGCCGGUCCCAAGCCCGGAUAAAAGUGCAGGGGGCGG [A17U G45C], the self-cleavage was 0.06.
On to CCGCCUAACACUGCCAUUGCCGGUCCCAAGCCCGGAUAAAAGUGGAGAGGGCGG [A17U G48A], for which the self-cleavage amounted to 0.16.
Then CCGCCUAACACUGCCAUUGCCGGUCCCAAGCCCGGAUAAAAGUGGAGUGGGCGG [A17U G48U], with 0.08; and CCGCCUAACACUGCCAUUGCCGGUCCCAAGCCCGGAUAAAAGUGGAGCGGGCGG [A17U G48C], with 0.13.
As to CCGCCUAACACUGCCAUUUCCGGUCCCAAGCCCGGAUAAAAGUGGAGGGGGCGG [A17U G19U], the self-cleavage was 0.38.
The value for CCGCCUAACACUGCCAUUCCCGGUCCCAAGCCCGGAUAAAAGUGGAGGGGGCGG [A17U G19C] was 0.43.
The value for CCGCCUAACACUGCCAUUACCGGUCCCAAGCCCGGAUAAAAGUGGAGGGGGCGG [A17U G19A] was 0.83; that for CCGCCUAACACUGCCAUUGCCGGUCCCAAGCCCGCAUAAAAGUGGAGGGGGCGG [A17U G35C] was 0.86; that for CCGCCUAACACUGCCAUUGCCGGUCCCAAGCCCGAAUAAAAGUGGAGGGGGCGG [A17U G35A] was 0.9.
The value for CCGCCUAACACUGCCAUUGCCGGUCCCAAGCCCGUAUAAAAGUGGAGGGGGCGG [A17U G35U] was 0.92; that for CCGCCUAACACUGCCAUUGCCGGUCCCAAGCCCGGAUAAAAGUGGAGGGGGCGU [A17U G54U] was 0.99.
On to CCGCCUAACACUGCCAUUGCCGGUCCCAAGCCCGGAUAAAAGUGGAGGGGGCGC [A17U G54C], for which the self-cleavage is 1.
CCGCCUAACACUGCCAUUGCCGGUCCCAAGCCCGGAUAAAAGUGGAGGGGGCGA [A17U G54A]: the self-cleavage amounted to 0.99.
Turning to CCGCCUAACACUGCCAUUGCCGGUCCCAAGCCCGGAUAAAAGUGGAGGGGACGG [A17U G51A], the self-cleavage was determined as 0.67.
Then CCGCCUAACACUGCCAUUGCCGGUCCCAAGCCCGGAUAAAAGUGGAGGGGCCGG [A17U G51C], with 0.19.
Turning to CCGCCUAACACUGCCAUUGCCGGUCCCAAGCCCGGAUAAAAGUGGAGGGGUCGG [A17U G51U], the self-cleavage came to 0.38.
Take CCGCCUAACACUUCCAUUGCCGGUCCCAAGCCCGGAUAAAAGUGGAGGGGGCGG [A17U G13U]: the self-cleavage stood at 0.03.
Regarding CCGCCUAACACUGCCAUUGCCGGUCCCAAGCCCGGAUAAAAGUGGAGGCGGCGG [A17U G49C], the self-cleavage was found to be 0.08.
Then CCGCCUAACACUGCCAUUGCCGGUCCCAAGCCCGGAUAAAAGUGGAGGUGGCGG [A17U G49U], with 0.22; and CCGCCUAACACUGCCAUUGCCGGUCCCAAGCCCGGAUAAAAGUGGAGGAGGCGG [A17U G49A], with 0.25; and CCGCCUAACACUGCCAUUGCCGGUCCCAAGCCCAGAUAAAAGUGGAGGGGGCGG [A17U G34A], with 0.82.
With CCGCCUAACACUGCCAUUGCCGGUCCCAAGCCCCGAUAAAAGUGGAGGGGGCGG [A17U G34C], the self-cleavage was found to be 0.5.
Then CCGCCUAACACUGCCAUUGCCGGUCCCAAGCCCUGAUAAAAGUGGAGGGGGCGG [A17U G34U], with 0.78.
